The subject of one test is K562. The test is described as follows: Antiproliferative activity against human K562 cells assessed as growth inhibition after 72 hrs by MTT assay. It counts as functional, cell-based. The following applies: K562, 72 h. The gist of the method: (§1)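 MTT proliferation assay on human K562 leukaemia, MCF-7 breast adenocarcinoma, Bel-7402 hepatocellular carcinoma and MGC-803 gastric cancer cells. Drug exposure 72 h. IC50 is the concentration inhibiting 50% of cell growth. Means ± SD, n = 3.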
(In general: Formazan colour is commonly taken as a measure of viable cells.)

The next test relates to MCF7. The test is described as follows: Antiproliferative activity against human MCF7 cells assessed as growth inhibition after 72 hrs by MTT assay. It counts as functional, cell-based. The following applies: MCF7, 72 h. The essentials: as §1
Test [1] is described as follows: Antiproliferative activity against human Bel7402 cells assessed as growth inhibition after 72 hrs by MTT assay. The format is functional, cell-based. The following applies: Bel-7402, 72 h. The essentials:
as §1

The subject of the next test is MGC-803. As to the kind of experiment: Antiproliferative activity against human MGC803 cells assessed as growth inhibition after 72 hrs by MTT assay. It counts as functional, cell-based. The following applies: MGC-803, 72 h. The essentials: as §1
For the next test, the system named is SW-620. As to the kind of experiment: Anticancer activity against human SW620 cells by MTT assay. It counts as functional, cell-based. The gist of the method:
(§2)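 MTT cytotoxicity run on paired parental and transporter-overexpressing lines: SW620 vs ABCB1-overexpressing SW620/AD300, and NCI-H460 vs ABCG2-overexpressing NCI-H460/MX20. IC50 is the concentration inhibiting 50% of cell growth. Concentrations tested up to 100 μM.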

Test [2] can be described thus: Anticancer activity against ABCB1-overexpressing human SW620/AD300 cells by MTT assay. The following applies: SW-620. It counts as functional, cell-based. The essentials: as §2
The test system of the next test is NCI-H460. As to the kind of experiment: Anticancer activity against human NCI-H460 cells by MTT assay. The format is functional, cell-based. The gist of the method:
as §2

The nature of test [3]: Anticancer activity against ABCG2-overexpressing human NCI-H460/MX20 cells by MTT assay. The format is functional, cell-based. The gist of the method:
as §2

Test [4] is described as follows: Anticancer activity against human Bel7402 cells assessed as growth inhibition by MTT assay. It counts as functional, cell-based. The following applies: Bel-7402. The gist of the method:
(§3)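 Toxicity compared on human normal liver L-02 cells and human liver cancer Bel-7402 cells run side by side. Survival curves by MTT after 72 h treatment. IC50 is the concentration inhibiting 50% of cell growth.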

Test [5] is described as follows: Cytotoxicity against human L02 cells by MTT assay. It counts as cell-based. The essentials:
as §3

The test system of the next test is Bel-7402. The test is described as follows: Selectivity index, ratio of IC50 for human L02 cells to ratio of IC50 for human Bel-7402 cells. It counts as functional. The gist of the method: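 Selectivity index is IC50 on normal L-02 liver cells divided by IC50 on Bel-7402 tumour cells. Both IC50 values come from MTT survival curves after 72 h exposure.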

Bounds are passed on as bounds.

Broadly, the IC50 is the concentration needed to halve the response being measured. As to `C=C1C(=O)[C@]23[C@H](OC(=O)[C@H](Cc4ccc(N(CCCl)CCCl)cc4)NC(=O)OC(C)(C)C)[C@H]1CC[C@H]2[C@@]12CO[C@@]3(O)[C@@H](O)[C@@H]1C(C)(C)CC[C@@H]2O`, the IC50 with K562 is 1.41 µM; in the test on MCF7, 3.22 µM; in test [1], 2.36 µM; in the test with MGC-803 it was 6.72 µM.

Turning to `C=C1C(=O)[C@]23[C@H](OC(=O)CCCc4ccc(N(CCCl)CCCl)cc4)[C@H]1CC[C@H]2[C@@]12CO[C@@]3(O)[C@@H](O)[C@@H]1C(C)(C)CC[C@@H]2OC(C)=O`, the IC50 in the test with K562 came to 1.1 µM; in the test with MCF7, 0.79 µM; in test [1] it was 1.37 µM; in the test with MGC-803, 2.25 µM.

For `C=C1C(=O)[C@]23[C@H](OC(=O)CCC(=O)N[C@@H](Cc4ccc(N(CCCl)CCCl)cc4)C(=O)OC)[C@H]1CC[C@H]2[C@@]12CO[C@@]3(O)[C@@H](O)[C@@H]1C(C)(C)CC[C@@H]2O`, the IC50 in the test with K562 was 9.01 µM; in the test with MCF7, 14.4 µM; in [1], 8.35 µM; in the test on MGC-803, 9.3 µM; with SW-620, 14 µM; in test [2], 14.9 µM. For the same compound, the IC50 was 28.4 µM with NCI-H460 and > 100 µM in test [3].

As to `C=C1C(=O)[C@]23[C@H](OC(=O)CCC(=O)N[C@@H](Cc4ccc(N(CCCl)CCCl)cc4)C(=O)OC)[C@H]1CC[C@H]2[C@@]12CO[C@@]3(O)[C@@H](O)[C@@H]1C(C)(C)CC[C@@H]2OC(C)=O`, the IC50 with K562 stood at 1.73 µM; in the test on MCF7, 3.63 µM; in test [1], 2.56 µM; in the test with MGC-803 it was 4.71 µM.

Consider `C=C1C(=O)[C@]23[C@H](OC(=O)CCCc4ccc(N(CCCl)CCCl)cc4)[C@H]1CC[C@H]2[C@@]12CO[C@@]3(O)[C@@H](O)[C@@H]1C(C)(C)CCC2=O`, for which the concentration for half-maximal inhibition (IC50) came out at 2.37 µM in the test with K562, 2.25 µM in the test on MCF7, 2.53 µM in test [1] and 3.95 µM in the test on MGC-803.

Regarding `C=C1C(=O)[C@]23[C@H](OC(=O)[C@H](Cc4ccc(N(CCCl)CCCl)cc4)NC=O)[C@H]1CC[C@H]2[C@@]12CO[C@@]3(O)[C@@H](O)[C@@H]1C(C)(C)CC[C@@H]2O`, the IC50 with K562 came to 7.03 µM; in the test with MCF7 it was 14.6 µM; in test [1], 3.84 µM; with MGC-803 it was 7.1 µM.

For `C=C1C(=O)[C@]23[C@H](OC(=O)CCCC(=O)N[C@@H](Cc4ccc(N(CCCl)CCCl)cc4)C(=O)OC)[C@H]1CC[C@H]2[C@@]12CO[C@@]3(O)[C@@H](O)[C@@H]1C(C)(C)CC[C@@H]2O`, the IC50 stood at 5.74 µM in the test on K562, 12.9 µM with MCF7, 7.91 µM in [1] and 6.92 µM in the test with MGC-803.

With `C=C1C(=O)[C@]23[C@H](O)[C@H]1CC[C@H]2[C@@]12CO[C@]3(O)[C@@H](O)[C@@H]1C(C)(C)CC[C@@H]2O` [ORIDONIN], the IC50 with SW-620 is 6.26 µM; in [2], 4.67 µM; in the test with NCI-H460, 17.1 µM; in [3], 21.7 µM; in [4], 7.48 µM; in test [5], 17.8 µM. For the same compound, the “Ratio IC50” value with Bel-7402 is 2.38.

Consider `C=C1C(=O)[C@]23[C@H](OC(=O)CCC(=O)N[C@@H](Cc4ccc(N(CCCl)CCCl)cc4)C(=O)OC)[C@H]1CC[C@H]2[C@@]12CO[C@@]3(O)[C@@H](O)[C@@H]1C(C)(C)CCC2=O`, for which the IC50 was 1.66 µM in the test on K562, 2.88 µM with MCF7, 1.41 µM in [1] and 3.39 µM in the test with MGC-803.

In the case of `C=C1C(=O)[C@]23[C@H](OC(=O)c4ccc(N(CCCl)CCCl)cc4)[C@H]1CC[C@H]2[C@@]12CO[C@@]3(O)[C@@H](O)[C@@H]1C(C)(C)CC[C@@H]2OC(C)=O`, the IC50 worked out at 1.35 µM with K562, 0.91 µM in the test with MCF7, 2.41 µM in test [1] and 3.76 µM with MGC-803.

As for `C=C1C(=O)[C@]23[C@H](OC(=O)CCCc4ccc(N(CCCl)CCCl)cc4)[C@H]1CC[C@H]2[C@@]12CO[C@@]3(O)[C@@H](O)[C@@H]1C(C)(C)CC[C@@H]2O`, the IC50 with K562 amounted to 2.28 µM; in the test on MCF7 it was 1.32 µM; in test [1], 1.43 µM; in the test with MGC-803, 2.02 µM; in the test with SW-620, 2.7 µM; in [2], 2.28 µM. Also, the IC50 in the test on NCI-H460 was 4.81 µM; in test [3], 7.26 µM; in test [4], 1.43 µM; in test [5], 9.62 µM. The “Ratio IC50” value in the test on Bel-7402 came to 6.73.

In the case of `C=C1C(=O)[C@]23[C@H](OC(=O)c4ccc(N(CCCl)CCCl)cc4)[C@H]1CC[C@H]2[C@@]12CO[C@@]3(O)[C@@H](O)[C@@H]1C(C)(C)CCC2=O`, the IC50 with K562 was determined as 1.17 µM; in the test on MCF7, 0.67 µM; in test [1] it was 0.9 µM; with MGC-803 it was 1.6 µM.

As for `N[C@@H](Cc1ccc(N(CCCl)CCCl)cc1)C(=O)O` [MELPHALAN], the IC50 was found to be 33.4 µM with K562, 19.6 µM in the test with MCF7, 24.8 µM in test [1] and 36.9 µM in the test on MGC-803.

Turning to `O=C(O)CCCc1ccc(N(CCCl)CCCl)cc1` [CHLORAMBUCIL], the IC50 in the test on K562 amounted to 60.1 µM; with MCF7, 80.5 µM; in [1], 49.3 µM; with MGC-803 it was 134 µM; in [4], 49.3 µM; in [5], 106 µM. The “Ratio IC50” value in the test on Bel-7402 was determined as 2.14.

These data come from ChEMBL document CHEMBL3352716 (ACS Med Chem Lett, 2014).
